# Experimental data: ChEMBL document CHEMBL2021854, “2-Aminopyrimidine based 4-aminoquinoline anti-plasmodial agents. Synthesis, biological activity, structure-activity relationship and mode of action studies” (Eur J Med Chem, 2012)
# System: Human alphaherpesvirus 1
# Experiment: Antiviral activity against thymidine kinase-deficient acyclovir-resistant HSV1 KOS infected in HEL cells assessed as inhibition of virus-induced cytopathogenicity after 4 days
# Format: functional, organism-based
# Conditions: Human alphaherpesvirus 1, KOS, 96 h
# Procedure, shortened: (§1)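 Confluent HEL or HeLa monolayers infected with 100 CCID50 of virus in the presence of varying compound concentrations.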
row,Structure (SMILES),EC50 [nM]
1,Cc1nc(NCCNc2ccnc3cc(Cl)ccc23)nc(-c2ccccc2[N+](=O)[O-])c1C(=O)OC(C)C,> 20000

# System: not listed separately
# Experiment: Cytotoxicity against human HeLa cells assessed as minimum compound concentration required to causes microscopically detectable alteration of normal cell morphology
# Format: cell-based
# Conditions: not given
# Procedure, shortened: (§2)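 Confluent, non-proliferating cell cultures were exposed to the compounds. The endpoint was the minimum concentration producing a microscopically detectable alteration of normal cell morphology.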
row,Structure (SMILES),MCC [µM]
1,Cc1nc(NCCNc2ccnc3cc(Cl)ccc23)nc(-c2ccccc2[N+](=O)[O-])c1C(=O)OC(C)C,> 100

# System: Plasmodium falciparum
# Experiment: Antiplasmodial activity chloroquine-sensitive Plasmodium falciparum 3D7 infected in human A+ erythrocytes assessed as inhibition of [3H]-hypoxanthine incorporation after 24 hrs by scintillation counting
# Format: functional, organism-based
# Conditions: not given
row,Structure (SMILES),IC50 [nM]
1,Cc1nc(NCCNc2ccnc3cc(Cl)ccc23)nc(-c2ccccc2[N+](=O)[O-])c1C(=O)OC(C)C,173

# System: Sindbis virus
# Experiment: Antiviral activity against Sindbis virus infected in african green monkey Vero cells assessed as inhibition of virus-induced cytopathogenicity after 4 days
# Format: functional, organism-based
# Conditions: 96 h
# Procedure, shortened: (§3)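 Confluent HEL, Vero or HeLa monolayers were inoculated with 100 CCID50 of virus in the presence of varying concentrations of compound. Cytopathicity was scored when it reached completion in untreated, virus-infected control cultures.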
row,Structure (SMILES),EC50 [nM]
1,Cc1nc(NCCNc2ccnc3cc(Cl)ccc23)nc(-c2ccccc2[N+](=O)[O-])c1C(=O)OC(C)C,> 20000

# System: Plasmodium falciparum
# Experiment: Antiplasmodial activity chloroquine-resistant Plasmodium falciparum K1 infected in human A+ erythrocytes assessed as inhibition of [3H]-hypoxanthine incorporation after 24 hrs by scintillation counting
# Format: functional, organism-based
# Conditions: not given
row,Structure (SMILES),IC50 [nM]
1,Cc1nc(NCCNc2ccnc3cc(Cl)ccc23)nc(-c2ccccc2[N+](=O)[O-])c1C(=O)OC(C)C,96

# System: Human alphaherpesvirus 3
# Experiment: Antiviral activity against thymidine kinase-deficient […] infected in HEL cells assessed as reduction of virus plaque formation after 4 days
# Format: functional, organism-based
# Conditions: Human alphaherpesvirus 3, 07-1, HEL, 96 h
row,Structure (SMILES),EC50 [nM]
1,Cc1nc(NCCNc2ccnc3cc(Cl)ccc23)nc(-c2ccccc2[N+](=O)[O-])c1C(=O)OC(C)C,> 20000

# System: not listed separately
# Experiment: Cytotoxicity against cat CRFK cells assessed as cell viability by colorimetric formazan-based MTS assay
# Design: species or system Felis catus
# Conditions: crfk
row,Structure (SMILES),CC50 [nM]
1,Cc1nc(NCCNc2ccnc3cc(Cl)ccc23)nc(-c2ccccc2[N+](=O)[O-])c1C(=O)OC(C)C,> 100000

# System: not listed separately
# Experiment: Cytotoxicity against human HEL cells assessed as minimum compound concentration required to causes microscopically detectable alteration of normal cell morphology
# Format: cell-based
# Conditions: not given
# Procedure, shortened: as §2
row,Structure (SMILES),MCC [µM]
1,Cc1nc(NCCNc2ccnc3cc(Cl)ccc23)nc(-c2ccccc2[N+](=O)[O-])c1C(=O)OC(C)C,100

# System: Influenza B virus
# Experiment: Antiviral activity against Influenza B virus infected in MDCK cells assessed as reduction visual scoring of virus-induced cytopathogenicity after 4 days
# Format: functional, organism-based
# Conditions: 96 h
# Procedure, shortened: (§4)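 MDCK monolayers infected with 100 CCID50 of influenza A (H1N1 or H3N2) or influenza B, with varying compound concentrations. Cytopathicity read when untreated infected controls reached complete CPE.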
row,Structure (SMILES),EC50 [nM]
1,Cc1nc(NCCNc2ccnc3cc(Cl)ccc23)nc(-c2ccccc2[N+](=O)[O-])c1C(=O)OC(C)C,> 800

# System: Influenza B virus
# Experiment: Antiviral activity against Influenza B virus infected in MDCK cells assessed as inhibition of virus-induced cytopathogenicity after 4 days by colorimetric formazan-based MTS assay
# Format: functional, organism-based
# Conditions: 96 h
row,Structure (SMILES),EC50 [nM]
1,Cc1nc(NCCNc2ccnc3cc(Cl)ccc23)nc(-c2ccccc2[N+](=O)[O-])c1C(=O)OC(C)C,> 800

# System: Influenza A virus
# Experiment: Antiviral activity against Influenza A virus H1N1 infected in MDCK cells assessed as inhibition of virus-induced cytopathogenicity after 4 days by colorimetric formazan-based MTS assay
# Format: functional, organism-based
# Conditions: 96 h
row,Structure (SMILES),EC50 [nM]
1,Cc1nc(NCCNc2ccnc3cc(Cl)ccc23)nc(-c2ccccc2[N+](=O)[O-])c1C(=O)OC(C)C,> 800

# System: Human betaherpesvirus 5
# Experiment: Antiviral activity against Cytomegalovirus AD-169 infected in HEL cells assessed as inhibition of virus plaque formation after 4 days
# Format: functional, organism-based
# Conditions: Human betaherpesvirus 5, AD169, HEL, 96 h
row,Structure (SMILES),EC50 [nM]
1,Cc1nc(NCCNc2ccnc3cc(Cl)ccc23)nc(-c2ccccc2[N+](=O)[O-])c1C(=O)OC(C)C,> 20000

# System: Human immunodeficiency virus 2
# Experiment: Antiviral activity against HIV2 infected in human CEM cells assessed as inhibition of virus-induced cytopathic effect after 4 days
# Format: functional, organism-based
# Conditions: Human immunodeficiency virus 2, CCRF-CEM, 96 h
# Procedure, shortened: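 CEM T-lymphocytes (~3 × 10^5 cells/ml) were infected with HIV-1 IIIB or HIV-2 ROD at ~100 CCID50, then immediately plated with a range of compound concentrations. Giant cell formation was scored microscopically after 4 days at 37 °C. Cytostatic activity was tested in parallel in uninfected CEM cells.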
row,Structure (SMILES),EC50 [nM]
1,Cc1nc(NCCNc2ccnc3cc(Cl)ccc23)nc(-c2ccccc2[N+](=O)[O-])c1C(=O)OC(C)C,> 2000

# System: Influenza A virus
# Experiment: Antiviral activity against Influenza A virus H1N1 infected in MDCK cells assessed as reduction visual scoring of virus-induced cytopathogenicity after 4 days
# Format: functional, organism-based
# Conditions: 96 h
# Procedure, shortened: as §4
row,Structure (SMILES),EC50 [nM]
1,Cc1nc(NCCNc2ccnc3cc(Cl)ccc23)nc(-c2ccccc2[N+](=O)[O-])c1C(=O)OC(C)C,> 800

# System: Human betaherpesvirus 5
# Experiment: Antiviral activity against Human cytomegalovirus Davis infected in HEL cells assessed as inhibition of virus plaque formation after 4 days
# Format: functional, organism-based
# Conditions: Human betaherpesvirus 5, Davis, 96 h
row,Structure (SMILES),EC50 [nM]
1,Cc1nc(NCCNc2ccnc3cc(Cl)ccc23)nc(-c2ccccc2[N+](=O)[O-])c1C(=O)OC(C)C,> 20000

# System: Influenza A virus
# Experiment: Antiviral activity against Influenza A virus H3N2 infected in MDCK cells assessed as reduction visual scoring of virus-induced cytopathogenicity after 4 days
# Format: functional, organism-based
# Conditions: 96 h
# Procedure, shortened: as §4
row,Structure (SMILES),EC50 [nM]
1,Cc1nc(NCCNc2ccnc3cc(Cl)ccc23)nc(-c2ccccc2[N+](=O)[O-])c1C(=O)OC(C)C,> 800

# System: Punta Toro virus
# Experiment: Antiviral activity against Punta Toro virus infected in african green monkey Vero cells assessed as inhibition of virus-induced cytopathogenicity after 4 days
# Format: functional, organism-based
# Conditions: 96 h
# Procedure, shortened: as §3
row,Structure (SMILES),EC50 [nM]
1,Cc1nc(NCCNc2ccnc3cc(Cl)ccc23)nc(-c2ccccc2[N+](=O)[O-])c1C(=O)OC(C)C,> 20000

# System: Respiratory syncytial virus
# Experiment: Antiviral activity against Respiratory syncytial virus infected in human HeLa cells assessed as inhibition of virus-induced cytopathogenicity after 4 days
# Format: functional, organism-based
# Conditions: 96 h
# Procedure, shortened: as §3
row,Structure (SMILES),EC50 [nM]
1,Cc1nc(NCCNc2ccnc3cc(Cl)ccc23)nc(-c2ccccc2[N+](=O)[O-])c1C(=O)OC(C)C,> 100000

# System: Human alphaherpesvirus 1
# Experiment: Antiviral activity against HSV1 KOS infected in HEL cells assessed as inhibition of virus-induced cytopathogenicity after 4 days
# Format: functional, organism-based
# Conditions: Human alphaherpesvirus 1, KOS, 96 h
# Procedure, shortened: as §1
row,Structure (SMILES),EC50 [nM]
1,Cc1nc(NCCNc2ccnc3cc(Cl)ccc23)nc(-c2ccccc2[N+](=O)[O-])c1C(=O)OC(C)C,> 20000
